In ChEMBL document CHEMBL1138778, “Effects of altering the electronics of 2-methoxyestradiol on cell proliferation, on cytotoxicity in human cancer cell cultures, and on tubulin polymerization” (J Med Chem, 2004):

How the values were obtained:
[1] = tested on: HOP-62; assay: Growth inhibitory concentration against human lung cancer HOP-62 cell line; type: functional
Outline: (§1)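 Screen over 10^-4 to 10^-8 M in a human cancer cell line panel. GI50 is the concentration giving 50% growth inhibition of the individual cell line.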

[2] = tested on: UACC-62; assay: Growth inhibitory concentration required against human melanoma UACC-62 cancer cell line; type: functional; outline: as §1
[3] = tested on: HCT-116; assay: Growth inhibitory concentration against human colon cancer HCT116 cell line; type: functional; outline: as §1
[4] = tested on: MDA-MB-435; assay: Growth inhibitory concentration required against human breast MDA-MB-435 cancer cell line; type: functional; outline: as §1
[5] = Average concentration required for 50% growth inhibition of human cancer cell line (tested); type: functional; details: Cancer cell lines
Outline: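 Mean graph midpoint: average of the individual cell line GI50 values across all cancer lines screened over 10^-4 to 10^-8 M. GI50 values falling outside this range were set to 10^-8 M (below) or 10^-4 M (above).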

[6] = tested on: MDA-MB-231; assay: Inhibitory concentration against growth of MDA-MB-231 cancer cell line; type: functional, cell-based; details: Homo sapiens
Outline: (§2)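 MDA-MB-231 cells in DMEM/F12 (1:1) with 10% FBS, seeded at 1000 cells/well and attached overnight. Cells were exposed to compound for 48 h. Proliferation was read by BrdU-incorporation colorimetric ELISA or by cell counting, in triplicate, with experiments repeated at least twice.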

[7] = molecular target: Tubulin (Bos taurus, UniProt Q6B856+Q862L2+Q862F3); assay: Inhibitory concentration against bovine tubulin polymerization; type: functional
Outline: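 Bovine brain tubulin, 1.2 mg/mL (12 μM), was preincubated with a range of compound concentrations and then chilled on ice. GTP was added and assembly followed by turbidity at 350 nm for 20 min at 26 °C. IC50 is the concentration halving assembly at 20 min, from at least two independent assays.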

[8] = tested on: HUVEC; assay: Inhibitory concentration required against growth of HUVEC […] cell line; type: functional, cell-based; details: Homo sapiens
Outline: as §2, with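 “HUVEC, used up to five passages” for “MDA-MB-231 cells”, “EGM” for “DMEM/F12 (1:1)”, “bovine brain extract and antibiotic-antimycotic,” for “10% FBS,”, “3000” for “1000”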

[9] = tested on: SN12C; assay: Growth inhibitory concentration required for against human renal SN12C cancer cell line; type: functional; outline: as §1
[10] = tested on: SF-539; assay: Growth inhibitory concentration required against human CNS SF-539 cancer cell line; type: functional; outline: as §1
[11] = tested on: OVCAR-3; assay: Growth inhibitory concentration required against human ovarian OVCAR-3 cancer cell line; type: functional; outline: as §1
[12] = tested on: DU-145; assay: Growth inhibitory concentration required against human prostate DU-145 cancer cell line; type: functional; outline: as §1

| SMILES | GI50 [1] [µM] | GI50 [2] [µM] | GI50 [3] [µM] | GI50 [4] [µM] | GI50 [5] [µM] | IC50 [6] [µM] | IC50 [7] [µM] | IC50 [8] [µM] | GI50 [9] [µM] | GI50 [10] [µM] | GI50 [11] [µM] | GI50 [12] [µM] |
| --- | --- | --- | --- | --- | --- | --- | --- | --- | --- | --- | --- | --- |
| C[C@]12CC[C@@H]3c4cc(CO)c(O)cc4CC[C@H]3[C@@H]1CC[C@@H]2O | 72.4 | 23.4 | 74.1 | 24 | 34.7 | 99.2 | > 40 | 7.73 | 63.1 | 38 | 31.6 | 70.8 |
| CCOc1cc2c(cc1O)CC[C@@H]1[C@@H]2CC[C@]2(C)[C@@H](O)CC[C@@H]12 | – | – | – | – | – | 0.55 | – | 0.12 | – | – | – | – |
| CC#Cc1cc2c(cc1O)CC[C@@H]1[C@@H]2CC[C@]2(C)[C@@H](O)CC[C@@H]12 | – | – | – | – | – | 3.99 | – | 0.52 | – | – | – | – |
| C[C@]1(O)CC[C@H]2[C@@H]3CCc4cc(O)ccc4[C@H]3CC[C@@]21C | 18.2 | 1.48 | 0.7 | 0.19 | 2.5 | 7.14 | 5.6 | 3.09 | 10.2 | 0.35 | 0.66 | 2 |
| C=CCc1cc2c(cc1O)CC[C@@H]1[C@@H]2CC[C@]2(C)[C@@H](O)CC[C@@H]12 | 13.8 | 13.2 | 14.1 | 15.1 | 18.2 | 33.4 | > 40 | 8.51 | 18.2 | 21.9 | 21.9 | 24 |
| CCC(=O)c1cc2c(cc1O)CC[C@@H]1[C@@H]2CC[C@]2(C)[C@@H](O)CC[C@@H]12 | 15.1 | 11.5 | 9.3 | 2.4 | 12 | 15.8 | > 40 | 22.5 | 13.8 | 11.7 | 4 | 15.5 |
| CC(=O)Oc1cc2c(cc1C(C)(F)F)[C@H]1CC[C@]3(C)[C@@H](OC(C)=O)CC[C@H]3[C@@H]1CC2 | 31.6 | 12.3 | 10.7 | 20.9 | 11.7 | 95.9 | > 40 | 32.3 | 27.5 | 20 | 1.9 | 13.8 |
| CN(C)CCC/N=C/c1cc2c(cc1O)CC[C@@H]1[C@@H]2CC[C@]2(C)[C@@H](O)CC[C@@H]12 | 21.4 | 13.8 | 12.6 | 22.9 | 20 | – | > 40 | – | 25.7 | 18.2 | 19.5 | 20.9 |
| C/C(COc1cc2c(cc1O)CC[C@@H]1[C@@H]2CC[C@]2(C)[C@@H](O)CC[C@@H]12)=N/O | 23.4 | 15.5 | 18.2 | 24 | 24 | – | > 40 | – | 27.5 | 20.9 | 20.4 | 29.5 |
| C=C1CC[C@H]2[C@@H]3CCc4cc(O)c(OCC)cc4[C@H]3CC[C@]12C | 0.56 | 0.54 | 0.6 | 0.08 | 0.79 | 0.7 | 2.9 | 0.26 | 0.19 | 0.12 | 0.28 | 0.47 |
| COc1cc2c(cc1O)CC[C@@H]1[C@@H]2CC[C@@]2(C)[C@H]1CC[C@]2(C)O | 15.2 | 6.3 | 2.8 | 1.4 | 10.2 | 3.33 | > 40 | 2.4 | 7.8 | 6.9 | 7.1 | 12.3 |
| C[C@]12CC[C@@H]3c4cc(/C=N/C5CC5)c(O)cc4CC[C@H]3[C@@H]1CC[C@@H]2O | 24 | 16.2 | 12.3 | 16.2 | 16.6 | – | > 40 | – | 70.8 | 17 | 14.5 | 16.6 |
| CC(=O)c1cc2c(cc1O)CC[C@@H]1[C@@H]2CC[C@]2(C)[C@@H](O)CC[C@@H]12 | 5.4 | 24.5 | – | 4.3 | 17.4 | 13.6 | > 20 | 15.6 | 53.7 | 18.6 | 25.7 | 55 |
| COc1cc2c(cc1O)CC[C@@H]1[C@@H]2CC[C@@]2(C)[C@H]1CC[C@]2(C)[C@H](O)c1ccccc1 | 18.2 | 13.5 | 17 | 16.2 | 14.5 | 47.2 | > 40 | 21 | 14.1 | 17.8 | 14.1 | 5.1 |
| CC#Cc1cc2c(cc1O)CC[C@@H]1[C@@H]2CC[C@@]2(C)[C@H]1CC[C@]2(C)O | 3.1 | 4 | 4.3 | 0.3 | 3.2 | 5.99 | 11 | 1.94 | 7.4 | 2.6 | 1.5 | 4.1 |
| C[C@]12CC[C@@H]3c4cc(C(F)(F)C(F)(F)F)c(O)cc4CC[C@H]3[C@@H]1CC[C@@H]2O | – | 13.8 | 17.8 | 12 | 18.6 | 47.5 | > 40 | 25 | 16.6 | 18.2 | 13.2 | 14.5 |
| CCOc1cc2c(cc1O)CC[C@@H]1[C@@H]2CC[C@@]2(C)[C@H]1CC[C@]2(C)O | 5 | 3.74 | 3.5 | 1.3 | 4.7 | 18.4 | 4.8 | 5.7 | 4.5 | 2.8 | 2.8 | 5.2 |
| COc1cc2c(cc1O)CC[C@@H]1[C@@H]2CC[C@@]2(C)[C@H]1CC[C@@]2(O)C(F)(F)F | – | 18.2 | 22.4 | 16.2 | 19.5 | 49.3 | > 40 | 40 | 24.5 | 19.5 | 15.8 | 18.2 |
| COCc1cc2c(cc1O)CC[C@@H]1[C@@H]2CC[C@]2(C)[C@@H](O)CC[C@@H]12 | 83.2 | 24.5 | 33.1 | 7.8 | 38 | 54 | > 40 | 28.8 | 56.2 | 33.9 | 40.7 | 64.6 |
| COc1cc2c(cc1O)CCC1[C@@H]2CC[C@@]2(C)[C@H]1CCC2(F)F (single isomer, unassigned) | 81.3 | 58.9 | 66.1 | 35.5 | 40.7 | 70.8 | > 40 | 58.3 | 24.5 | 31.6 | 43.7 | 56.2 |
| C[C@]12CC[C@@H]3c4ccc(O)cc4CCC3[C@@H]1CCC2(F)F (single isomer, unassigned) | 19.5 | 14.1 | 14.5 | 15.8 | 16.6 | 54.4 | > 40 | 6.6 | 18.6 | 17.4 | 11 | 16.6 |
